Reference: ChEMBL document CHEMBL4028857, “Anchimerically Activated ProTides as Inhibitors of Cap-Dependent Translation and Inducers of Chemosensitization in Mantle Cell Lymphoma” (J Med Chem, 2017)
Active and inactive are the calls of the source. No cut-off for these calls is given here.

Key:
[1] = Antiproliferative activity against human Mino cells after 48 hrs by Annexin V/propidium iodide based flow cytometric analysis; assay type: functional, cell-based
Summary of the method: (§1)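 MCL lines treated 48 h with compound re-added daily (alone or with co-drug; ibrutinib 25 µM), then survival assessed by Annexin V/PI flow cytometry.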

[2] = system: Granta-519; test: Prodrug activation in human GRANTA-519 cells assessed as 9-((2R,3R,4S,5R)-5-(((((2-(1H-Indol-3-yl)ethyl)amino)-(hydroxy)phosphoryl)oxy)methyl)-3,4-dihydroxytetrahydrofuran-2-yl)-2-amino-7-(2-(4-chlorophenoxy)ethyl)-6-oxo-6,9-dihydro-1H-purin-7-ium formation per 5 million cells at 150 uM after 12 hrs by LC-MS/MS analysis; assay type: cell-based; details: granta-519, 12 h
Summary of the method: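 Five million MCL cells in RPMI/10% FBS with penicillin, streptomycin and L-glutamine were exposed to compound (150 µM) for 12 h at 37 °C. Cells were washed in cold PBS, extracted in MeOH/NH4OAc (60:40) with 80 fmol internal standards, freeze-thawed three times, then filtered and dried. Residue was taken up in HEPES for LC-MS/MS, quantified against an internal-standard curve.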

[3] = biological target: Adenosine 5'-monophosphoramidase HINT1 (Homo sapiens, UniProt P49773); test: Prodrug activation in human Z138 cells assessed as Hint1 mediated 2-amino-7-(2-(4-chlorophenoxy)ethyl)-9-((2R,3R,4S,5R)-3,4-dihydroxy-5-(phosphonooxymethyl)tetrahydrofuran-2-yl)-6-oxo-6,9-dihydro-1H-purin-7-ium formation per 5 million cells at 150 uM after 12 hrs by LC-MS/MS analysis; assay type: cell-based
Summary of the method: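 Mantle cell lymphoma cells (five million) grown in RPMI with 10% FBS, penicillin/streptomycin and L-glutamine at 37 °C, 5% CO2, then exposed to 150 µM compound for 12 h at 37 °C. Washed with ice-cold PBS, pellet extracted in MeOH/NH4OAc (60:40) with 80 fmol internal standards, three liquid-N2 freeze–thaw cycles, filtered, dried, redissolved in 20 mM HEPES pH 7.2. Analysed by LC-MS/MS against a standard curve.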

[4] = Volume of distribution in Sprague-Dawley rat at 2.5 mg/kg, iv by LC-MS/MS analysis; assay type: ADME, organism-based; details: in vivo
Summary of the method: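 Female Sprague-Dawley rats (n=3, 250-274 g) with catheters; compound in 0.5% aqueous CMC with 5% DMSO given as a single i.v. injection, 2.5 mg/kg. Blood drawn at 0–480 min into K2EDTA tubes. Plasma precipitated with acetonitrile containing internal standards, then LC-MS/MS in positive MRM mode. Parameters from non-compartmental analysis.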

[5] = biological target: Eukaryotic translation initiation factor 4E (Homo sapiens) (UniProt P06730); test: Inhibition of eIF4E in human Mino cells assessed as increase in p27 protein expression after 48 hrs by Western blot method; assay type: cell-based
Summary of the method: (§2)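 MCL lines treated 48 h with compound; protein quantified and Western blotted with eIF4E, eIF4G, actin, c-Myc and Bcl-2 antibodies.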

[6] = system: Mino; test: (§3) Antiproliferative activity against human Mino cells preincubated for 48 hrs followed by thymidine addition measure after 16 hrs by Thymidine incorporation assay; assay type: functional, cell-based
Summary of the method: (§4)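 MCL lines treated 48 h with compound re-added daily, alone or with co-drug (ibrutinib 25 µM where used), then thymidine added for a further 16 h; proliferation read as thymidine incorporation.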

[7] = as §3; assay type: functional, cell-based; summary of the method: as §4
[8] = biological target: Eukaryotic translation initiation factor 4E (Homo sapiens) (UniProt P06730); test: Inhibition of eIF4E in human GRANTA-519 cells assessed as disruption of interaction between protein and mRNA 5'-cap at 10 to 100 uM by m7GTP pull-down assay; assay type: cell-based
Summary of the method: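 Eight to ten million treated MCL cells washed in cold PBS, lysed in cap binding buffer, and eIF4E binding captured on m7GTP-Sepharose beads (pull-down).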

[9] = Antiproliferative activity against human Mino cells at 200 uM preincubated for 48 hrs followed by thymidine addition measure after 16 hrs by Thymidine incorporation assay; assay type: functional; summary of the method: as §4
[10] = biological target: Eukaryotic translation initiation factor 4E-binding protein 1 (Homo sapiens) (UniProt Q13541); test: Inhibition of 4EBP1 phosphorylation at Ser 65 residues in human Mino cells at 100 uM after 48 hrs by Western blot analysis; assay type: cell-based; summary of the method: as §2
[11] = system: Rattus norvegicus; test: AUC (0 to 8 hrs) in Sprague-Dawley rat plasma assessed as 9-((2R,3R,4S,5R)-5-(((((2-(1H-Indol-3-yl)ethyl)amino)-(hydroxy)phosphoryl)oxy)methyl)-3,4-dihydroxytetrahydrofuran-2-yl)-2-amino-7-(2-(4-chlorophenoxy)ethyl)-6-oxo-6,9-dihydro-1H-purin-7-ium at 2.5 mg/kg, iv by LC-MS/MS analysis; assay type: ADME, organism-based; set-up: time < 8 hr, dose 2.5 mg/kg, route intravenous; details: in vivo
Summary of the method: (§5)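 Female Sprague-Dawley rats (250-274 g, n=3, catheterized femoral/jugular veins) dosed once p.o. by gavage (25 mg/kg) then, after a 3-day washout, i.v. (2.5 mg/kg). Formulation: 10 mg/mL in 0.5% aqueous CMC with 5% DMSO. Serial blood draws to 480 min into K2EDTA; plasma protein-precipitated with acetonitrile plus internal standards; LC-MS/MS (positive MRM); non-compartmental PK; %F from dose-normalized AUC per rat.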

[12] = biological target: Eukaryotic translation initiation factor 4E (Homo sapiens) (UniProt P06730); test: Inhibition of eIF4E in human Mino cells assessed as potentiation of doxorobucin induced antiproliferation at 100 uM preincubated for 48 hrs followed by thymidine addition measure after 16 hrs by Thymidine incorporation assay; assay type: cell-based; summary of the method: as §4
[13] = system: Rattus norvegicus; test: Cmax in Sprague-Dawley rat assessed as 9-((2R,3R,4S,5R)-5-(((((2-(1H-Indol-3-yl)ethyl)amino)-(hydroxy)phosphoryl)oxy)methyl)-3,4-dihydroxytetrahydrofuran-2-yl)-2-amino-7-(2-(4-chlorophenoxy)ethyl)-6-oxo-6,9-dihydro-1H-purin-7-ium level at 25 mg/kg, po measured at 30 mins post dose by LC-MS/MS analysis; assay type: ADME, organism-based; set-up: dose 25 mg/kg, route oral; details: in vivo, 0.5 h; summary of the method: as §5
[14] = Half life in Sprague-Dawley rat at 2.5 mg/kg, iv by LC-MS/MS analysis; assay type: ADME, organism-based; details: in vivo; summary of the method: as §5
[15] = biological target: Eukaryotic translation initiation factor 4E (Homo sapiens) (UniProt P06730); test: Inhibition of eIF4E in human Mino cells assessed as potentiation of ibrutinib induced antiproliferation at 100 uM preincubated for 48 hrs followed by thymidine addition measure after 16 hrs by Thymidine incorporation assay; assay type: cell-based; summary of the method: as §4
[16] = system: Granta-519; test: Antiproliferative activity against human GRANTA-519 cells after 48 hrs by Annexin V/propidium iodide based flow cytometric analysis; assay type: functional, cell-based; details: Granta-519, 48 h; summary of the method: as §1
[17] = biological target: Eukaryotic translation initiation factor 4E-binding protein 1 (Homo sapiens) (UniProt Q13541); test: Inhibition of 4EBP1 phosphorylation at Thr 37/46 residues in human Mino cells at 100 uM after 48 hrs by Western blot analysis; assay type: cell-based; summary of the method: as §2
[18] = system: Plasma; test: Prodrug activation in Sprague-Dawley rat assessed as Hint1 mediated 2-amino-7-(2-(4-chlorophenoxy)ethyl)-9-((2R,3R,4S,5R)-3,4-dihydroxy-5-(phosphonooxymethyl)tetrahydrofuran-2-yl)-6-oxo-6,9-dihydro-1H-purin-7-ium formation in plasma at 2.5 mg/kg, iv or 25 mg/kg, po by LC-MS/MS analysis; assay type: organism-based; details: in vivo; summary of the method: as §5
[19] = biological target: Eukaryotic translation initiation factor 4E (Homo sapiens) (UniProt P06730); test: Inhibition of eIF4E in human GRANTA-519 cells assessed as down regulation of c-Myc protein expression after 48 hrs by Western blot method; assay type: cell-based; summary of the method: as §2
[20] = Cytotoxicity against human Mino cells assessed as reduction in cell survival at 100 uM after 48 hrs in presence of doxorubicin by Annexin V/propidium iodide based flow cytometric analysis; summary of the method: as §1
[21] = Half life in HEPES buffer at 80 uM at pH 2 by RP-HPLC analysis; assay type: physicochemical
Summary of the method: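 Compound at 80 µM in 20 mM HEPES (pH 7.2 or 2.0) incubated at 37 °C; aliquots analyzed by RP-HPLC at 0, 1, 4, 6, 12, 18 and 24 h to follow methylthioalkyl deprotection and derive half-life.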

[22] = biological target: Eukaryotic translation initiation factor 4E (Homo sapiens) (UniProt P06730); test: Inhibition of eIF4E in human Mino cells assessed as down regulation of c-Myc protein expression at 100 uM after 48 hrs by Western blot analysis; assay type: cell-based; summary of the method: as §2

Sequence of Eukaryotic translation initiation factor 4E (Homo sapiens) (P06730 whole entry): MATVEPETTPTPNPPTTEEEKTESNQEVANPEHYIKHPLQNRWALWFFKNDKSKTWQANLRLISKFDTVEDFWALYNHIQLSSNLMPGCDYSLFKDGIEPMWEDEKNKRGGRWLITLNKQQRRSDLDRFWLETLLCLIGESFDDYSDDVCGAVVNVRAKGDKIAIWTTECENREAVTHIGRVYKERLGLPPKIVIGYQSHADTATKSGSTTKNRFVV
Sequence of Eukaryotic translation initiation factor 4E-binding protein 1 (Homo sapiens) (Q13541 whole entry): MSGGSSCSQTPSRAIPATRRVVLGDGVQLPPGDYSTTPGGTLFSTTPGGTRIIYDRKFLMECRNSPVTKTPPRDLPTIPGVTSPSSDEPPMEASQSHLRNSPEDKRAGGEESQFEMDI
Sequence of Adenosine 5'-monophosphoramidase HINT1 (P49773 whole entry): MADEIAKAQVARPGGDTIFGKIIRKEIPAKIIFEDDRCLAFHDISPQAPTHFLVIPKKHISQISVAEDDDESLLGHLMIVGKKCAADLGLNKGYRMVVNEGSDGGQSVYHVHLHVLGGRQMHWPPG

CSCCOP(=O)(NCCc1c[nH]c2ccccc12)OC[C@H]1O[C@@H](n2c[n+](CCOc3ccc(Cl)cc3)c3c(=O)[nH]c(N)nc32)[C@H](O)[C@@H]1O (some centres not stated)
IC50 [1]: > 200 µM
Drug metabolism [2]: 0.33 pmol
Drug metabolism [3]: 272 pmol
Vd [4]: 205 L/kg
inhibition [5]: Dose-dependent effect
Activity [6]: Dose-dependent effect
IC50 [7]: 50 µM
inhibition [8]: Active
Activity [9]: 100%
inhibition [10]: inactive
AUC [11]: 0.5 µg·min/mL
inhibition [12]: Active
Cmax [13]: 6 ng/mL
half-life [14]: 1.32 h
inhibition [15]: Active
IC50 [16]: > 200 µM
inhibition [17]: inactive
Drug metabolism [18]: Metabolite_Notdetected
inhibition [19]: Dose-dependent effect
Activity [20]: Non-Toxic
half-life at 80 µM [21]: 5 h
inhibition [22]: Active
